This is a sample that favours compounds with a hit; in the whole collection about 3% have one here.
PLC-beta3 inh: inhibitors of human phospholipase C beta3; inhibition, % at 12.2 µM; AID 720704; Purified PLC-beta3, fluorogenic substrate, fluorescence; 0.18% of 370,000 active; Q01970; in the data active means inhibition above about 11%;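 further: 0% = median of compound wells on plate and 100% = full blocker control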
proKLK7 act: activators of human kallikrein-7 zymogen; P49862; purified proKLK7, EDANS-DABCYL substrate fluorescence; 100% is mature enzyme control, 0% vehicle; activation, % at 7 µM; 0.9% of 370,000 active; AID 652039;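 active means activation above the mean of all tested compounds plus 3 SD, computed per campaign excluding outliers beyond control limits, cut at about 13% in these data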
Tn7 DDE FP: disrupts Tn7 cyclic peptide binding to fibrin D-Dimer-E complex | P02675 | FP displacement of FITC-Tn7 peptide from fibrin DD(E); 0% = median of compound wells per plate | inhibition, % at 8.3 µM | 0.13% of 370,000 active;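 active means inhibition above the mean of compounds falling within the control limits plus 3 SD of them, cut at about 14% in these data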;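 further: 0% = plate median of compound wells and 100% = 10 µM Aha-Tn7 peptide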
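assay system = human clot-derived fibrin DD(E) complex | quantity = Fibrin-DD(E) at 2 µM final | timing = 10 min preincubation, 3 h with tracer, room temperature | signal = fluorescence polarization | measure = percent inhibition | benchmarks = high control wells with 10 µM unlabelled Aha-Tn7 peptide (full inhibition) | replicates = singlicate testing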
Tn6 DDE FP: disrupts Tn6 cyclic peptide binding to fibrin D-Dimer-E complex; 0.21% of 370,000 active; Fibrin DD(E) TRITC-Tn6 fluorescence polarization displacement; inhibition, % at 8.3 µM; P02675;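 active means inhibition above a per-campaign cutoff: mean of compounds within control limits plus 3 SD, cut at about 15% in these data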;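 further: 0% = median of all compound wells on the plate and 100% = blocking peptide control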
CendR NRP1 mod: modulators of CendR peptide binding to human neuropilin-1 | 0.85% of 360,000 active | AID 602438 | inhibition, % at 25 µM | FAM-RPARPAR peptide binding to NRP-1, fluorescence polarization;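 active means inhibition or corrected inhibition above about 18%, plus a signal ratio from 0.5 to 1.5, limit read from the data, passing the limit was not always enough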
Target sequence (O14786 whole entry, looked up): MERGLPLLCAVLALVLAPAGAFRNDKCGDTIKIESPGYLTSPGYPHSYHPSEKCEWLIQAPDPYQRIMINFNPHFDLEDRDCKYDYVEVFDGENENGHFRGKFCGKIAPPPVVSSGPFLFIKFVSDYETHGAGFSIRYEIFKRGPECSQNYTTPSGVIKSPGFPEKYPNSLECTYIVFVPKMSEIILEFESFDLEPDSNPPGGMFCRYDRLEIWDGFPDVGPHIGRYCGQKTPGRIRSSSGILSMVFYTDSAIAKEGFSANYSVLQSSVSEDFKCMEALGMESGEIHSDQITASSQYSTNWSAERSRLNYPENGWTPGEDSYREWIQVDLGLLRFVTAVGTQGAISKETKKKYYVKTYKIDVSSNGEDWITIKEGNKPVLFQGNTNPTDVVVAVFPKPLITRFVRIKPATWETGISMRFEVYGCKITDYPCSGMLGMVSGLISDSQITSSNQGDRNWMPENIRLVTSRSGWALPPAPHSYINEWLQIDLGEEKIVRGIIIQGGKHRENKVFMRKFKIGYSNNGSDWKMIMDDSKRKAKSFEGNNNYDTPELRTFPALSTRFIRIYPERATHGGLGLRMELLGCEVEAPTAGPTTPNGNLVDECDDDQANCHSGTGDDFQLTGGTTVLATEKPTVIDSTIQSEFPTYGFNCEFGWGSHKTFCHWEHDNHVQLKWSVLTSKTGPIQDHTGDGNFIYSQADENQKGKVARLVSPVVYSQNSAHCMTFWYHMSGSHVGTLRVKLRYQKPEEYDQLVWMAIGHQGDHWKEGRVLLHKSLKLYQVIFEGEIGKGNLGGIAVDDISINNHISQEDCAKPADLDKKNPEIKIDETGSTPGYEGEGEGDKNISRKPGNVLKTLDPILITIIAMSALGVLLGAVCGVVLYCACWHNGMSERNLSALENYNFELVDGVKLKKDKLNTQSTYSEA
PLCg1 inh: PLC-gamma1 (human) inhibition, primary screen | inhibition, % at 12.2 µM | AID 720700 | purified PLC-gamma1, fluorogenic substrate, fluorescence | 0.84% of 370,000 active | P19174; in the data active means inhibition above about 9.5%
proKLK7 act conf: proKLK7 activation, confirmation; shares compounds with proKLK7 act; purified proKLK7, EDANS-DABCYL substrate fluorescence; scaled: vehicle 0, mature enzyme 100; activation, % at 7 µM; 68% of 3,200 active;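 active means activation, as change over the incubation, above the mean of all tested compounds plus 3 SD, cut at about 13% in these data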
EDANS interfere: fluorescence interference counter-screen for KLK7 activators. shares compounds with proKLK7 act. EDANS-DABCYL substrate fluorescence interference, no enzyme, 4 h; solvent 0%, active enzyme control 100%. activation, % at 7 µM. 80% of 3,200 active. AID 686952;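 active means activation above the all-compound mean plus 3 SD, ignoring values outside control-based bounds, cut at about 4.8% in these data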;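 further: value is the 4 h activation minus the activation read at time zero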
EDANS interf: counter-screen for kallikrein-7 activators: EDANS-DABCYL interference, dose response | shares compounds with proKLK7 act | EDANS-DABCYL peptide fluorescence interference, no enzyme | EC50, µM | 20% of 250 active;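 active means compounds that raise the fluorescence signal in this interference counterscreen, with EC50 at or below 10 µM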;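 further: intact quenched peptide substrate alone read at 355 nm excitation and 520 nm emission; signal is fluorescence gain from T0 to T4 after four hours at room temperature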
* hit, by the source's call; i = inactive; . = not tested or not shown.

SMILES	PLC-beta3 inh	proKLK7 act	Tn7 DDE FP	Tn6 DDE FP	CendR NRP1 mod	PLCg1 inh	proKLK7 act conf	EDANS interfere	others
CC(c1c[nH]c2ccccc12)c1c[nH]c2ccc(Br)cc12 (stereo unspecified)	-8	0	-6	5	.	-4	.	.
Cc1cc(=O)oc2c3c(cc(OCC(=O)NCc4ccncc4)c12)OC(C)(C)CC3	i	23*	-6	-8	-2	i	37*	0	EDANS interf=>70
COc1ccc(N(CC(=O)Nc2ccc(C)cc2C)S(=O)(=O)c2c(C)n[nH]c2C)cc1	-3	0	-3	3	-2	4	.	.
CCOC(=O)CC(=O)CSc1nc(C)cc(-c2cccnc2)c1C#N	-97	35*	-8	-3	-10	-81	98*	72*	EDANS interf=5.5*
Cn1c(/C(C#N)=C/Nc2ccccn2)nc2ccccc21	i	55*	-2	2	-1	-352	183*	183*
CCOC(=O)Cc1c(C)c2c(O)cc(O)cc2oc1=O	i	76*	1	-2	8	i	62*	64*
CCN1CCN(c2cc(C)c3cc(NC(=O)c4ccc(C)c(C)c4)ccc3n2)CC1	-32	29*	1	-4	-4	-13	30*	24*	EDANS interf=i
O=C1/C(=C/C=C/c2ccco2)SC(=S)N1NS(=O)(=O)c1ccccc1	-53	0	3	-2	-154	-9	.	.
CN(C)CCCNC(=O)c1cccc(-c2cnc3cccnn23)c1	i	54*	-5	-2	2	i	60*	62*
COc1cccc(N2CCN(CC(=O)N(C)Cc3ccccc3Cl)CC2)c1	-2	0	-4	2	.	-1	.	.
COc1ccc2ccccc2c1C=NNC(=O)c1cc(-c2ccc(C)cc2)n[nH]1	-24	41*	-1	14	.	-20	-23	-18
CN1C(=O)c2cccc3c(S(N)(=O)=O)ccc1c23	i	71*	5	3	-4	i	56*	66*
CCOC(=O)Cc1c(C)c2ccc(N(CC)CC)cc2oc1=O	i	76*	-5	0	4	i	-7	-26
CCCNC(=O)COC(=O)c1cc(-c2ccc(OC)cc2)nc2ccccc12	i	52*	5	5	-4	i	-71	-60
CCc1nnc(NC(=O)CCC(=O)N2CCN(CCc3ccccc3)CC2)s1	6	0	-6	-5	-2	8	.	.
CC1=CC(c2ccccc2)n2nc(N3C(=O)c4ccccc4C3=O)nc2N1 (stereo unspecified)	i	17*	1	2	-21	i	8	8.0*
C=CCn1c(SCC(=O)Nc2ccc(-c3nc4ccc(C)cc4s3)cc2)nnc1-c1ccccc1	-77	26*	3	3	-48	-59	67*	67*
O=C1CC(c2ccccc2)n2nc(N3C(=O)CCC3=O)nc2N1 (stereo unspecified)	4	1	-2	0	0	3	.	.
Cc1nn(-c2ccc(F)cc2)c2sc(C(=O)O)cc12	2	0	-2	2	-13	0	.	.
CCOC(=O)c1cnn2c(C)cc(-c3ccc(F)cc3)nc12	i	26*	2	3	-3	i	-4	17*
Cc1cc2nc(-c3ccc(SCc4ccccn4)nc3)[nH]c2cc1C	-249	127*	2	1	-14	-154	25*	16*	EDANS interf=i
Cc1ccc(NC(=O)C2=C(O)c3ccccc3N(C)S2(=O)=O)cc1	-57	51*	1	-7	-4	-42	6	9.3*

Bioassay records: PubChem BioAssay, several laboratories
